Tb MetRS inh: Trypanosoma brucei MetRS inhibition. purified T. brucei MetRS, ATP depletion, Kinase-Glo luminescence. inhibition, % at 11.9 µM. 360,000 compounds, 0.4% hits. AID 624268;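 active = inhibition above a per-plate cutoff of the control wells' mean inhibition plus 3 SD, cut at about 5.5% in these data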;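 also: 0% = DMSO wells median and 100% = median of wells with control inhibitor compound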
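Dosing: 11.9 µM compound single dose, 0.9% DMSO; Assay system: purified T. brucei MetRS enzyme; Measured by: Kinase-Glo luciferase luminescence reporting remaining unconsumed ATP; Schedule: 15 min plus 2 h at 25 °C.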
AI-2 QS mod: modulators of Vibrio harveyi AI-2 quorum sensing system | activity change, % at 7.5 µM | 300,000 compounds, 0.4% hits | AID 2094 | Vibrio harveyi JMH597 AI-2 luminescence/OD600 ratio, 9 h; hits give low values; strain lacks LuxN and CqsS sensors; 0 = neutral-control median; in the data active = activity change below about -75%, passing the limit was not always enough;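 also: luminescence divided by OD600 gain over 9 h not by final OD600 alone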
AHR activator: activators of human aryl hydrocarbon receptor. AID 2796. AHR-responsive luciferase reporter cells, luminescence. 320,000 compounds, 2.5% hits. activation, % at 5 µM; in the data active = activation above about 47%;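 also: 0% = vehicle wells and 100% = reference agonist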
m5-HT2A agonist: mouse HTR2A agonism via beta-arrestin recruitment; CHO-K1 mHTR2A beta-arrestin complementation, luminescence; percent of 30 µM serotonin response; AID 624169; P35363; 360,000 compounds, 0.66% hits; activation, % at 7.6 µM;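 active = activation above a run cutoff, the mean activation of all tested compounds plus 3 SD, cut at about 14% in these data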;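 also: 0% = plate median of compound wells and 100% = 30 µM serotonin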
MsrA inh: inhibits bovine methionine sulfoxide reductase A; inhibition, % at 15.5 µM; purified bovine MsrA, absorbance read-out; AID 651718; 360,000 compounds, 0.75% hits;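 also: 0% = vehicle wells with enzyme and 100% = reference inhibitor wells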
bovine MsrA act: activators of bovine methionine sulfoxide reductase A | purified bovine MsrA, absorbance read-out | activation, % at 10.6 µM | 360,000 compounds, 0.3% hits; in the data active = activation above about 7.5%;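 also: 0% = vehicle and 100% = reference activator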
MsrA inh confirm: bovine MsrA inhibition, confirmed | shares compounds with MsrA inh | purified bovine MsrA, absorbance read-out | inhibition, % at 15.5 µM | 2,300 compounds, 41% hits | AID 651822;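 also: coupled to thioredoxin reductase with NADPH and selenocystamine and DMSO as substrate; 0% = vehicle only and 100% = full effect of reference inhibitor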
Active calls of the source: *. Compounds with a hit are over-represented: about 4.4% of the library has one in this group of screens. Rule as the data show it, unless noted: active = inhibition above about 4.5%; inactive = the rest.

What do the screens show for `COc1c2ccoc2c(OC[C@@H](OC(C)=O)C(C)(C)O)c2oc(=O)ccc12`?
Tb MetRS inh: 0; AHR activator: 41; m5-HT2A agonist: 5; MsrA inh: 2; bovine MsrA act: -2

Results for O=C(NCc1cccnc1)C1CCN(S(=O)(=O)c2cccnc2)CC1 ?
Tb MetRS inh: -1; AI-2 QS mod: -3; AHR activator: 6; m5-HT2A agonist: -3; MsrA inh: 0; bovine MsrA act: -3

Results for N#Cc1nc(-c2cccs2)oc1N1CCOCC1 ?
Tb MetRS inh: 0; AI-2 QS mod: 15; AHR activator: 28; m5-HT2A agonist: 3; MsrA inh: 5.1*; bovine MsrA act: -4; MsrA inh confirm: 2

What do the screens show for `O=[N+]([O-])c1ccc(Nc2ccccn2)c([N+](=O)[O-])c1`?
Tb MetRS inh: -2; AI-2 QS mod: 34; AHR activator: 3; m5-HT2A agonist: 6; MsrA inh: 5.3*; bovine MsrA act: -13; MsrA inh confirm: 4

How did CCCN1C(=O)c2cc(C(=O)Nc3ccc(OC)c(OC)c3)ccc2C1Nc1ccc(OC)c(OC)c1 (centres undefined) do in these assays?
Tb MetRS inh: 0; AI-2 QS mod: 47; AHR activator: 6; m5-HT2A agonist: 0; MsrA inh: 0; bovine MsrA act: -2

What do the screens show for `Cc1cc(N/C=C/C(=O)c2cccc3ccccc23)no1`?
Tb MetRS inh: 0; AI-2 QS mod: 6; AHR activator: 37; m5-HT2A agonist: -2; MsrA inh: 4.7*; bovine MsrA act: -4; MsrA inh confirm: 2

What do the screens show for `COc1ccc2cc3cc(C(=O)NCc4cccnc4)oc3nc2c1`?
Tb MetRS inh: 2; AI-2 QS mod: 19; AHR activator: -2; m5-HT2A agonist: 1; MsrA inh: 5.6*; bovine MsrA act: -6; MsrA inh confirm: 4

How did Cc1nc(N)nc(Nc2ccc(C#N)cc2)c1Br do in these assays?
Tb MetRS inh: 0; AI-2 QS mod: -3; AHR activator: 1; m5-HT2A agonist: 1; MsrA inh: 2; bovine MsrA act: -3

How did COc1ccc(NC(=O)c2nc[nH]c2C(=O)NCC(=O)OC(C)(C)C)cc1 do in these assays?
Tb MetRS inh: 0; AI-2 QS mod: 18; AHR activator: 34; m5-HT2A agonist: 0; MsrA inh: 0; bovine MsrA act: -2

What do the screens show for `Cc1cc(C)c2c3c(sc2n1)C(c1cccc(F)c1)C(C#N)=C(N)O3` (centres undefined)?
Tb MetRS inh: 0; AHR activator: 36; m5-HT2A agonist: 13; MsrA inh: 10*; bovine MsrA act: -3; MsrA inh confirm: 4

What do the screens show for `CCc1ccccc1NC(=S)Nn1cnnc1`?
Tb MetRS inh: -1; AI-2 QS mod: 10; m5-HT2A agonist: 5; MsrA inh: 0; bovine MsrA act: -6

How did Oc1ccc(F)c(CN2CCN(c3ncc(Cc4ccccc4)cn3)CC2)c1 do in these assays?
Tb MetRS inh: 0; m5-HT2A agonist: -6; MsrA inh: 1

How did CC(NC(=O)c1ccc(=O)oc1)c1ccccc1 (centres undefined) do in these assays?
Tb MetRS inh: -1; AI-2 QS mod: 25; AHR activator: -2; m5-HT2A agonist: -2; MsrA inh: 7.2*; bovine MsrA act: -5; MsrA inh confirm: 7.4*

What do the screens show for `Cc1ccc(N2C(=O)C3CCCN3C2=S)cc1C` (centres undefined)?
Tb MetRS inh: -2; AI-2 QS mod: 15; AHR activator: 0; m5-HT2A agonist: 3; MsrA inh: 1; bovine MsrA act: -9

How did Cc1ccn2c(=O)c(C(=O)O)cnc2c1 do in these assays?
Tb MetRS inh: 0; AI-2 QS mod: 4; AHR activator: 1; m5-HT2A agonist: 3; MsrA inh: 4.7*; bovine MsrA act: -2; MsrA inh confirm: 4

Results for CN(c1nc2nonc2nc1NC1CC1)C1CCOC1 (centres undefined) ?
Tb MetRS inh: 1; AI-2 QS mod: 10; AHR activator: 2; m5-HT2A agonist: 7; MsrA inh: 5.0*; bovine MsrA act: -3; MsrA inh confirm: 2

Results for Cc1ccc(/C=N/NC(=O)c2ccc3nc[nH]c3c2)s1 ?
Tb MetRS inh: 0; AI-2 QS mod: -11; AHR activator: 0; m5-HT2A agonist: -2; MsrA inh: 7.3*; bovine MsrA act: -3; MsrA inh confirm: 5.7*

Results for N#C/C(=C\c1ccncc1)c1nc2ccccc2o1 ?
Tb MetRS inh: 1; AI-2 QS mod: 22; AHR activator: 12; m5-HT2A agonist: -5; MsrA inh: -2; bovine MsrA act: -2

How did Cc1ncc(CO)c(/C=N/Nc2cccc(Cl)n2)c1O do in these assays?
Tb MetRS inh: 0; AI-2 QS mod: 16; AHR activator: 18; m5-HT2A agonist: 0; MsrA inh: 9.4*; bovine MsrA act: 2; MsrA inh confirm: 3

Results for CC1C[N+](=C2C=C(N3CCOCC3)CC(C)(C)C2)CC(C)O1 (centres undefined) ?
Tb MetRS inh: -1; AI-2 QS mod: 17; AHR activator: 0; m5-HT2A agonist: 1; MsrA inh: 11*; bovine MsrA act: -13; MsrA inh confirm: 6.7*

How did O=C1N=C(N2CCOCC2)S/C1=C/c1cccs1 do in these assays?
Tb MetRS inh: -1; AI-2 QS mod: 15; AHR activator: 3; m5-HT2A agonist: 4; MsrA inh: 5.4*; bovine MsrA act: -16; MsrA inh confirm: 5.4*

What do the screens show for `NS(=O)(=O)c1ccc(CNC(=O)Cn2nc(C(F)F)cc2C(F)F)cc1`?
Tb MetRS inh: 0; AHR activator: -1; m5-HT2A agonist: 1; MsrA inh: -1; bovine MsrA act: -2

Results for O=c1[nH]ncc(N/N=C/c2ccccc2)c1Cl ?
Tb MetRS inh: -1; AI-2 QS mod: 23; AHR activator: -1; m5-HT2A agonist: -4; MsrA inh: 7.2*; bovine MsrA act: -16; MsrA inh confirm: 6.8*

Results for COCCNC(=S)N/N=C(\C)c1cc2ccccc2o1 ?
Tb MetRS inh: 0; AI-2 QS mod: 12; AHR activator: 68*; m5-HT2A agonist: -4; MsrA inh: 8.2*; bovine MsrA act: -2; MsrA inh confirm: 5.2*

What do the screens show for `O=C(Cc1ccc(Br)cc1)NCc1ccccc1`?
Tb MetRS inh: 0; AI-2 QS mod: 17; AHR activator: 0; m5-HT2A agonist: 1; MsrA inh: 1; bovine MsrA act: 0

What do the screens show for `CC(C)(C)c1ccc(C(=O)N2CCN(C(=O)c3cccs3)CC2)cc1`?
Tb MetRS inh: 0; AHR activator: -2; m5-HT2A agonist: -3; MsrA inh: 0; bovine MsrA act: -3

Results for COc1ccc(/C=N/NC(=O)c2[nH]c(C)c(C(=O)N/N=C/c3ccc(OC)cc3)c2C)cc1 ?
Tb MetRS inh: 0; AI-2 QS mod: -6; AHR activator: 31; m5-HT2A agonist: -3; MsrA inh: 4.9*; bovine MsrA act: -4; MsrA inh confirm: 5.5*

From PubChem BioAssay
